ChEMBL document CHEMBL4706624, “Synthesis and evaluation of new quinazoline-benzimidazole hybrids as potent anti-microbial agents against multidrug resistant Staphylococcus aureus and Mycobacterium tuberculosis” (Eur J Med Chem, 2021)
In brackets after ≈: the same amount, converted by molar mass.

Legend:
Staphylococcus aureus [1] = test: Antibacterial activity against methicillin-resistant Staphylococcus aureus NR10191 measured after 16 to 18 hrs; assay type: functional; settings: time 16-18 hrs
How it was run: (§1)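 Broth microdilution MIC. Strains grown on MHA; a single colony was grown overnight in CA-MHB at 37 °C with shaking for 18–24 h. Cultures were diluted by OD600 to ~10⁶ cfu/mL and exposed to compound at […]. Plates were incubated at 37 °C for 16-18 h. MIC = lowest concentration with no visible growth. Levofloxacin was the reference. Three independent runs, each in duplicate.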

Staphylococcus aureus [2] = test: Antibacterial activity against methicillin-resistant Staphylococcus aureus NR10192 measured after 16 to 18 hrs; assay type: functional; settings: time 16-18 hrs; how it was run: as §1
Staphylococcus aureus [3] = test: Antibacterial activity against methicillin-resistant Staphylococcus aureus NR10194 measured after 16 to 18 hrs; assay type: functional; settings: time 16-18 hrs; how it was run: as §1
Staphylococcus aureus [4] = test: Antibacterial activity against vancomycin-resistant Staphylococcus aureus VRS1 measured after 16 to 18 hrs; assay type: functional; settings: time 16-18 hrs; how it was run: as §1
Staphylococcus aureus [5] = test: Antibacterial activity against Staphylococcus aureus ATCC 29213 measured after 16 to 18 hrs; assay type: functional; settings: time 16-18 hrs; how it was run: as §1
Staphylococcus aureus [6] = test: Antibacterial activity against vancomycin-resistant Staphylococcus aureus VRS4 measured after 16 to 18 hrs; assay type: functional; settings: time 16-18 hrs; how it was run: as §1
Pseudomonas aeruginosa = test: Antibacterial activity against Pseudomonas aeruginosa ATCC 27853 measured after 16 to 18 hrs; assay type: functional; settings: time 16-18 hrs; how it was run: as §1
Staphylococcus aureus [7] = test: Antibacterial activity against methicillin-resistant Staphylococcus aureus NR10193 measured after 16 to 18 hrs; assay type: functional; settings: time 16-18 hrs; how it was run: as §1
Staphylococcus aureus [8] = test: Antibacterial activity against vancomycin-resistant Staphylococcus aureus VRS12 measured after 16 to 18 hrs; assay type: functional; settings: time 16-18 hrs; how it was run: as §1
Klebsiella pneumoniae = test: Antibacterial activity against Klebsiella pneumoniae BAA-1705 measured after 16 to 18 hrs; assay type: functional; settings: ATCC BAA-1705, time 16-18 hrs; how it was run: as §1
Staphylococcus aureus [9] = test: Antibacterial activity against methicillin-resistant Staphylococcus aureus NR119 measured after 16 to 18 hrs; assay type: functional; settings: time 16-18 hrs; how it was run: as §1
Staphylococcus aureus [10] = test: Antibacterial activity against methicillin-resistant Staphylococcus aureus NR100 measured after 16 to 18 hrs; assay type: functional; settings: time 16-18 hrs; how it was run: as §1
Escherichia coli = test: Antibacterial activity against Escherichia coli ATCC 25922 measured after 16 to 18 hrs; assay type: functional; settings: time 16-18 hrs; how it was run: as §1
Staphylococcus aureus [11] = test: Antibacterial activity against methicillin-resistant Staphylococcus aureus NR10186 measured after 16 to 18 hrs; assay type: functional; settings: time 16-18 hrs; how it was run: as §1
Staphylococcus aureus [12] = test: Antibacterial activity against methicillin-resistant Staphylococcus aureus NR10198 measured after 16 to 18 hrs; assay type: functional; settings: time 16-18 hrs; how it was run: as §1
[13] = Selectivity index, ratio of CC50 for cytotoxicity against African green monkey Vero cells to MIC for antibacterial activity against Staphylococcus aureus ATCC 29213; assay type: toxicity, cell-based; settings: read-out: Selectivity Index
How it was run: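 SI = Vero CC50 (MTT, 72 h) divided by MIC against S. aureus ATCC 29213 (CA-MHB broth microdilution, 16-18 h, 37 °C).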

Staphylococcus aureus [14] = test: Antibacterial activity against methicillin-resistant Staphylococcus aureus NR10129 measured after 16 to 18 hrs; assay type: functional; settings: time 16-18 hrs; how it was run: as §1
[15] = Cytotoxicity against African green monkey Vero cells assessed as reduction in cell viability measured after 72 hrs by MTT assay; assay type: cell-based; settings: chlorocebus sabaeus
How it was run: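 Vero cells (ATCC CCL-81), ~10³ cells/well, held 24 h at 37 °C in 5% CO₂. Compound at 100–5 mg/L for 72 h. MTT was added for 4 h, formazan dissolved in DMSO, OD read at 540 nm. CC50 = concentration giving 50% viability reduction. Doxorubicin was the positive control. Triplicate.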

Acinetobacter baumannii = test: Antibacterial activity against Acinetobacter baumannii BAA1605 measured after 16 to 18 hrs; assay type: functional; settings: time 16-18 hrs; how it was run: as §1
Staphylococcus aureus [16] = test: Antibacterial activity against methicillin-sensitive Staphylococcus aureus ATCC 29213 measured after 16 to 18 hrs; assay type: functional; settings: time 16-18 hrs; how it was run: as §1
Mycobacteroides chelonae = test: Antimycobacterial activity against Mycobacterium chelonae ATCC 35752 by broth microdilution method; assay type: functional
How it was run: (§2)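 Broth microdilution MIC in Middlebrook 7H9 with 10% ADC-Tween-80 (BSA, dextrose, 0.2% glycerol, 0.05% Tween-80). Inoculum ~10⁶ cfu/mL set by OD600. Compounds were twofold serially diluted, 0.0064–0.00005 g/100 mL (DMSO stocks). Presto blue resazurin dye was used as read-out. MIC = lowest concentration inhibiting visible growth. Triplicate runs, each in duplicate.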

[17] = tested on: Mycolicibacterium fortuitum; test: Antimycobacterial activity against Mycobacterium fortuitum ATCC 6841 by broth microdilution method; assay type: functional; how it was run: as §2
[18] = tested on: Mycobacteroides abscessus; test: Antimycobacterial activity against Mycobacterium abscessus ATCC 19977 by broth microdilution method; assay type: functional; how it was run: as §2
[19] = tested on: Mycobacterium tuberculosis; test: Antitubercular activity against Mycobacterium tuberculosis H37Rv ATCC 27294 measured after 7 days by broth microdilution method; assay type: functional; settings: H37Rv ATCC 27294, 168 h, time 7 day
How it was run: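 H37Rv in Middlebrook 7H9 with 10% ADC, 0.2% glycerol, 0.05% Tween-80. Inoculum ~10⁶ cfu/mL set by OD600. Twofold serial dilutions, 0.0064–0.00005 g/100 mL. Incubated at 37 °C for 7 days, then Presto blue resazurin read-out. MIC = lowest concentration inhibiting visible growth. Triplicate runs, each in duplicate.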

SMILES	MIC (Staphylococcus aureus [1]) [µg/mL]	MIC (Staphylococcus aureus [2]) [µg/mL]	MIC (Staphylococcus aureus [3]) [µg/mL]	MIC (Staphylococcus aureus [4]) [µg/mL]	MIC (Staphylococcus aureus [5]) [µg/mL]	MIC (Staphylococcus aureus [6]) [µg/mL]	MIC (Pseudomonas aeruginosa) [µg/mL]	MIC (Staphylococcus aureus [7]) [µg/mL]	MIC (Staphylococcus aureus [8]) [µg/mL]	MIC (Klebsiella pneumoniae) [µg/mL]	MIC (Staphylococcus aureus [9]) [µg/mL]	MIC (Staphylococcus aureus [10]) [µg/mL]	MIC (Escherichia coli) [µg/mL]	MIC (Staphylococcus aureus [11]) [µg/mL]	MIC (Staphylococcus aureus [12]) [µg/mL]	selectivity ratio [13]	MIC (Staphylococcus aureus [14]) [µg/mL]	CC50 at 72 h [15] [µg/mL]	MIC (Acinetobacter baumannii) [µg/mL]	MIC (Staphylococcus aureus [16]) [µg/mL]	also measured
Fc1ccc2[nH]c(-c3ccc(Nc4nc(-c5ccc(Cl)cc5)nc5ccccc45)cc3)nc2c1	8 (≈ 17.2 µM)	2 (≈ 4.29 µM)	4 (≈ 8.59 µM)	4 (≈ 8.59 µM)	4 (≈ 8.59 µM)	2 (≈ 4.29 µM)	> 64	8 (≈ 17.2 µM)	4 (≈ 8.59 µM)	> 64	4 (≈ 8.59 µM)	4 (≈ 8.59 µM)	> 64	4 (≈ 8.59 µM)	8 (≈ 17.2 µM)	12.5	4 (≈ 8.59 µM)	50 (≈ 107 µM)	> 64	4 (≈ 8.59 µM)	–
Clc1ccc(-c2nc(Nc3ccc(-c4nc5ccccc5[nH]4)cc3)c3ccccc3n2)cc1	8 (≈ 17.9 µM)	4 (≈ 8.93 µM)	8 (≈ 17.9 µM)	4 (≈ 8.93 µM)	4 (≈ 8.93 µM)	8 (≈ 17.9 µM)	> 64	8 (≈ 17.9 µM)	8 (≈ 17.9 µM)	> 64	32 (≈ 71.4 µM)	8 (≈ 17.9 µM)	> 64	16 (≈ 35.7 µM)	8 (≈ 17.9 µM)	12.5	8 (≈ 17.9 µM)	50 (≈ 112 µM)	> 64	8 (≈ 17.9 µM)	–
Clc1ccc2[nH]c(-c3ccc(Nc4nc(-c5ccccc5)nc5ccccc45)cc3)nc2c1	16 (≈ 35.7 µM)	8 (≈ 17.9 µM)	8 (≈ 17.9 µM)	4 (≈ 8.93 µM)	8 (≈ 17.9 µM)	8 (≈ 17.9 µM)	> 64	16 (≈ 35.7 µM)	8 (≈ 17.9 µM)	> 64	8 (≈ 17.9 µM)	8 (≈ 17.9 µM)	> 64	8 (≈ 17.9 µM)	4 (≈ 8.93 µM)	12.5	8 (≈ 17.9 µM)	100 (≈ 223 µM)	> 64	8 (≈ 17.9 µM)	MIC (Mycobacteroides chelonae): 32 µg/mL (≈ 71.4 µM); MIC [17]: 32 µg/mL (≈ 71.4 µM); MIC [18]: > 64 µg/mL; MIC [19]: 32 µg/mL (≈ 71.4 µM)
c1ccc(-c2nc(Nc3ccc(-c4nc5ccccc5[nH]4)cc3)c3ccccc3n2)cc1	16 (≈ 38.7 µM)	32 (≈ 77.4 µM)	8 (≈ 19.3 µM)	8 (≈ 19.3 µM)	8 (≈ 19.3 µM)	8 (≈ 19.3 µM)	> 64	16 (≈ 38.7 µM)	16 (≈ 38.7 µM)	> 64	8 (≈ 19.3 µM)	32 (≈ 77.4 µM)	> 64	8 (≈ 19.3 µM)	4 (≈ 9.67 µM)	10	16 (≈ 38.7 µM)	80 (≈ 193 µM)	> 64	8 (≈ 19.3 µM)	MIC (Mycobacteroides chelonae): > 64 µg/mL; MIC [17]: > 64 µg/mL; MIC [18]: > 64 µg/mL; MIC [19]: > 64 µg/mL
